ChEMBL document CHEMBL4229374 (Eur J Med Chem, 2018)
Calls of active or inactive are those of the source. No cut-off for these calls is given here.

Experiments:
[1] = tested on: CWR22R; experiment: Potency index, ratio of IC50 for flufenamic acid to IC50 for test compound for antiproliferative activity against human 22Rv1 cells after 72 hrs by sulforhodamine B colorimetric assay; type: functional
[2] = target: T1, Aldo-keto reductase family 1 member C2 (Homo sapiens, UniProt P52895); experiment: Inhibition of recombinant N-terminal GST-tagged human AKR1C2 expressed in Escherichia coli BL21 (DE) Codon Plus RP cells using S-tetralol as substrate in presence of NADP+ by fluorimetric analysis
T1 sequence (P52895 whole entry): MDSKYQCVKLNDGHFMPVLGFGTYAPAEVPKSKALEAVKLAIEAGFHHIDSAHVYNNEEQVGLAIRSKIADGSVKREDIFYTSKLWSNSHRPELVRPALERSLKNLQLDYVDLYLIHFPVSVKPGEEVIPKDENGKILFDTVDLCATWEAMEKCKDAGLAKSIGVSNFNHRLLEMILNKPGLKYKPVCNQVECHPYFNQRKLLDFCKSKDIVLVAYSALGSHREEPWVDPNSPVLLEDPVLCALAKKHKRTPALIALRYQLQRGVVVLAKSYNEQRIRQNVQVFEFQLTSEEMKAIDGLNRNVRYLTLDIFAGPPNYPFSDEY
In short: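 GST-tagged AKR1C2 purified on glutathione sepharose with thrombin cleavage. Percent inhibition from initial velocities versus solvent controls. IC50 as means of two experiments, each in triplicate.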

[3] = target: T2, Aldo-keto reductase family 1 member C3 (Homo sapiens) (UniProt P42330); experiment: Inhibition of AKR1C3-mediated testosterone production in human 22Rv1 cells preincubated for 1 hr followed by androstenedione addition and measured after 24 hrs by ELISA; type: cell-based
T2 sequence (whole entry): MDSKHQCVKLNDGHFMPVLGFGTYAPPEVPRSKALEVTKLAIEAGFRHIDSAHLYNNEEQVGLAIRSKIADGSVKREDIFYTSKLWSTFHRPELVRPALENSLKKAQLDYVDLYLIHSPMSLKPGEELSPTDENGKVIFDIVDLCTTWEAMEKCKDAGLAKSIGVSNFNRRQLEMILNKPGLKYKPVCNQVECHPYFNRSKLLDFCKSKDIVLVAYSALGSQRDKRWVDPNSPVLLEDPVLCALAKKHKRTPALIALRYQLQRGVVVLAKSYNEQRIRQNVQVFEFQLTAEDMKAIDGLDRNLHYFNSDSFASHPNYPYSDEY
In short: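 22RV1 at 30,000 cells/well in RPMI with 10% charcoal-stripped serum, 37 °C, 5% CO2, 24 h. Inhibitor added at 4 concentrations for 1 h, then androstenedione 28 nM; further 24 h. Testosterone in supernatant quantified by ELISA. Means of two separate experiments, each in triplicate.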

[4] = target: T3, Aldo-keto reductase family 1 member C3 (Homo sapiens, UniProt P42330); experiment: Inhibition of recombinant N-terminal GST-tagged human AKR1C3 expressed in Escherichia coli BL21 (DE) Codon Plus RP cells using S-tetralol as substrate in presence of NADP+ by fluorimetric analysis
T3 sequence (P42330 whole entry): T2 sequence (whole entry)

[5] = tested on: CWR22R; experiment: Synergistic antiproliferative activity against human 22Rv1 cells assessed as reduction in cell viability at 20 uM after 72 hrs in presence of enzalutamide by sulforhodamine B colorimetric proliferation assay; type: functional
[6] = tested on: CWR22R; experiment: Synergistic antiproliferative activity against human 22Rv1 cells assessed as reduction in cell viability at 20 uM after 72 hrs in presence of abiraterone by sulforhodamine B colorimetric proliferation assay; type: functional
[7] = tested on: CWR22R; experiment: Antiproliferative activity against human 22Rv1 cells after 72 hrs by sulforhodamine B colorimetric assay; type: functional, cell-based; details: 22Rv1, 72 h
[8] = target: T4, Prostaglandin G/H synthase 1 (Ovis aries, UniProt P05979); experiment: Inhibition of ovine COX1 assessed as reduction in PGF2alpha production by ELISA
T4 sequence (P05979 whole entry): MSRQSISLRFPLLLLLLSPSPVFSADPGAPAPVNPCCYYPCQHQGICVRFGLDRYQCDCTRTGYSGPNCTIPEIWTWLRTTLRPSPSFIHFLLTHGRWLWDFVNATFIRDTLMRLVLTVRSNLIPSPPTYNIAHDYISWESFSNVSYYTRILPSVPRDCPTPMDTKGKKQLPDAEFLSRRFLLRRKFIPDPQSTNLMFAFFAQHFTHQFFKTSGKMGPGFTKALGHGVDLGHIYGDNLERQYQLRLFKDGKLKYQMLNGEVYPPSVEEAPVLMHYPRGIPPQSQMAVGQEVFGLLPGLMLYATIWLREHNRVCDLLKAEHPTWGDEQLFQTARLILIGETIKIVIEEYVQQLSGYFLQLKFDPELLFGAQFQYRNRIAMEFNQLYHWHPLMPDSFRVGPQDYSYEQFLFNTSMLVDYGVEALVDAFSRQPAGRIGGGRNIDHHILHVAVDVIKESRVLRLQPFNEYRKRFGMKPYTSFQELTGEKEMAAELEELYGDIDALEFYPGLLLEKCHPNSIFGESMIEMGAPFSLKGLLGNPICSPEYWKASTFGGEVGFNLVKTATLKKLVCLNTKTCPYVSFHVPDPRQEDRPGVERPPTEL
In short: (§1)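 Ovine COX1 or human COX2 reaction in a commercial inhibitor screening kit. PGH2 formed is reduced with SnCl2 to PGF2α, which is quantified by enzyme immunoassay (absorbance). Single-point inhibition at 100 µM given as % ± SE. IC50 by linear regression. Mean ± SE of at least three experiments.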

[9] = target: T5, COX1 (prostaglandin G/H synthase 1) (Ovis aries, UniProt P05979); experiment: Inhibition of ovine COX1 assessed as reduction in PGF2alpha production at 100 uM by ELISA; details: sheep, ovine COX1 enzyme; in short: as §1
T5 sequence (P05979 whole entry): T4 sequence (P05979 whole entry)

[10] = tested on: CWR22R; experiment: Reduction in PSA expression level in human 22Rv1 cells by Western blot analysis; type: functional, cell-based
In short: (§2)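 22RV1 treated for 72 h at three concentrations. Viable cells lysed in RIPA buffer with protease inhibitors, protein measured by Bradford, 20 µg run on SDS-PAGE and transferred to nitrocellulose. Probed overnight at 4 °C with goat polyclonal anti-PSA (1:500), β-actin as reference, HRP secondary, ECL detection; Ponceau staining as loading check.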

[11] = target: Prostaglandin G/H synthase 2 (Homo sapiens) (UniProt P35354); experiment: Inhibition of human COX2 assessed as reduction in PGF2alpha production at 100 uM by ELISA; details: human COX2 enzyme
[12] = tested on: CWR22R; experiment: Antiproliferative activity against human 22Rv1 cells assessed as inhibition of cell proliferation at 100 uM after 72 hrs by sulforhodamine B colorimetric assay; type: functional; details: 22Rv1, 72 h
[13] = tested on: CWR22R; experiment: Reduction in PSA expression level in human 22Rv1 cells at 1 to 30 uM by Western blot analysis; type: functional, cell-based; in short: as §2

Prostaglandin G/H synthase 2 (Homo sapiens), sequence (P35354 whole entry, looked up): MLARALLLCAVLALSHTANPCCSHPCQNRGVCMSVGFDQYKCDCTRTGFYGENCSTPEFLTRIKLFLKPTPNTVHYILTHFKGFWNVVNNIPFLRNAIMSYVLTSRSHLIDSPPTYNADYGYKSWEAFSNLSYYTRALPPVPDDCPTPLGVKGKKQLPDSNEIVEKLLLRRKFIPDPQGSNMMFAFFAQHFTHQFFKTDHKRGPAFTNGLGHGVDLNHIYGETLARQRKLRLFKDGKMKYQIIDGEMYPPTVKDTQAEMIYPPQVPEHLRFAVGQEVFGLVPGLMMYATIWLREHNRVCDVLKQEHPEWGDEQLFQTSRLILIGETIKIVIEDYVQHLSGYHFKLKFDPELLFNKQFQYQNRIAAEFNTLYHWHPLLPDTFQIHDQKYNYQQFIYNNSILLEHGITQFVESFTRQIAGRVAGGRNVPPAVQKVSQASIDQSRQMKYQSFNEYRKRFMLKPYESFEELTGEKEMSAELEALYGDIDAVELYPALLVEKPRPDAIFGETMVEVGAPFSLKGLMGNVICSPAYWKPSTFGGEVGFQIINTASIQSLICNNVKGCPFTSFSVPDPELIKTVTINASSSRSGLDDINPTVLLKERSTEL

Row | Compound | IC50 [2] | inhibition [3] | IC50 [4] | IC50 [8] | inhibition at 100 µM [9] | inhibition at 100 µM [11] | Ratio IC50 [1] | Activity [5] | Activity [6] | IC50 [7] | Activity [10] | inhibition at 100 µM [12] | Activity [13]
1 | O=C(Nc1cccc(C(F)(F)F)c1)c1c(O)nnn1Cc1ccc(OC(F)(F)F)cc1 | 54.9 µM | Dose-dependent effect | 0.19 µM | > 100 µM | 0% | 0% | >=4 | 10 - 25% | 10 - 25% | 31.3 µM | Dose-dependent effect | – | –
2 | Oc1noc2cccc(Nc3cc(C(F)(F)F)cc(C(F)(F)F)c3)c12 | 119 µM | – | – | > 100 µM | 2.1% | 0% | – | 10 - 25% | 10 - 25% | – | – | – | –
3 | COc1ccc(Cn2nnc(O)c2C(=O)Nc2cccc(C(F)(F)F)c2)cc1 | – | – | – | – | – | – | – | – | – | – | – | – | inactive
4 | COc1ccc(Cn2nnc(O)c2C(=O)Nc2cccc(C(F)(F)F)c2)cc1OC | 108 µM | – | 0.4 µM | > 100 µM | 0% | 0.87% | – | – | – | 59.2 µM | Dose-dependent effect | – | –

Continued, in another order:

Row | IC50 [2] | inhibition [3] | IC50 [4] | IC50 [8] | inhibition at 100 µM [9] | inhibition at 100 µM [11] | Compound | Ratio IC50 [1] | Activity [5] | Activity [6] | IC50 [7] | Activity [10] | inhibition at 100 µM [12] | Activity [13]
5 | 4.29 µM | – | 0.31 µM | > 100 µM | 0% | 4.3% | Oc1noc2cccc(Nc3cccc(S(F)(F)(F)(F)F)c3)c12 | – | – | – | 64.9 µM | – | – | –
6 | 4.38 µM | – | 0.55 µM | > 100 µM | 29% | 13% | Oc1noc2cccc(Nc3cccc(C(F)(F)F)c3)c12 | – | – | – | 64.8 µM | – | – | –
7 | 5.7 µM | – | 1.41 µM | > 100 µM | 0% | 0.37% | O=[N+]([O-])c1cccc(Nc2cccc3onc(O)c23)c1 | – | – | – | > 100 µM | – | 31.1% | –
8 | 66.9 µM | – | 3.48 µM | > 100 µM | 29% | 0% | Oc1noc2ccc(Nc3cccc(C(F)(F)F)c3)cc12 | – | – | – | 74.8 µM | – | – | –
